MIC and Activity data for seven compounds are collected here from ChEMBL document CHEMBL3046678, “Isolation and characterization of new p-Terphenyls with antifungal, antibacterial, and antioxidant activities from halophilic actinomycete Nocardiopsis gilva YIM 90087” (2013).

The subject of one assay is Bacillus subtilis. Put plainly: Antibacterial activity against Bacillus subtilis after 24 hr by microdilution method. The format is functional. Summed up:
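Bacteria grown 18 h, diluted in LB broth to 1 × 10^5 CFU/mL in 96-well microplates. Compounds in DMSO, 2-fold serial dilutions 512 to 0.5 μg/mL final, DMSO ≤5%. Incubated 37 °C for 24 h, growth checked by microscope. MIC = lowest concentration giving complete growth inhibition. DMSO negative control, kanamycin positive control, three repeats.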
(In general: Broth dilution looks for growth in wells or tubes with falling amounts of substance.)

A further assay has as its system Fusarium avenaceum. Put plainly: Antifungal activity against Fusarium avenaceum after 4 days by microdilution method. It is filed as functional. Put shortly: (§1)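 Spores from 4-day-old cultures in PDB broth at 1 × 10^3 spores/mL, 96-well broth microdilution. Compounds in DMSO (final ≤5%), 2-fold serial dilutions 512–0.5 μg/mL. Incubated 28 °C, 4 days. DMSO negative control, nystatin positive control. Growth checked microscopically. MIC is the lowest concentration with complete inhibition. Experiments repeated three times.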

Assay [1] in a line: Antioxidant activity assessed as ABTS radical scavenging activity at 1 mg/ml after 5 min by spectrophotometric analysis. It is filed as functional. Put shortly: (§2)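 ABTS radical cation made from ABTS (7 mM) and potassium persulfate (2.45 mM), held 16 h in dark at room temperature, then 350 μL diluted to 25 mL with aqueous 80% EtOH. Sample added to 250 μL working solution, kept 5 min in dark at room temperature, A734 read. Scavenging % = [1 − (Ae − As)/Ac] × 100 against solvent control, triplicate.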

Another assay relates to Fusarium graminearum. Put plainly: Antifungal activity against Fusarium graminearum after 4 days by microdilution method. It is filed as functional. Put shortly: as §1
A further assay relates to Fusarium culmorum. Put plainly: Antifungal activity against Fusarium culmorum after 4 days by microdilution method. The format is functional. Put shortly: as §1
Assay [2] concerns Radical scavenging activity. Put plainly: Antioxidant activity assessed as DPPH radical scavenging activity at 2 mg/ml after 30 min by spectrophotometric analysis. It is filed as functional. Put shortly: (§3)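 DPPH stock diluted 1:20 in EtOH; 290 μL of this mixed with 10 μL sample, EtOH as negative control, vitamin C as positive control. Kept 30 min in dark, absorbance read at 517 nm. Scavenging % = [1 − (Ae − As)/Ac] × 100, where As is sample blank absorbance. Triplicate.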
A general note: Loss of DPPH colour is used to gauge radical scavenging.

Another assay deals with Candida albicans. Description: Antifungal activity against Candida albicans after 4 days by microdilution method. The format is functional. Put shortly:
as §1

Assay [3] is described as follows: Antioxidant activity assessed as ABTS radical scavenging activity at 2 mg/ml after 5 min by spectrophotometric analysis. It is filed as functional. Put shortly: as §2
Assay [4] concerns Radical scavenging activity. Put plainly: Antioxidant activity assessed as DPPH radical scavenging activity at 4 mg/ml after 30 min by spectrophotometric analysis. The format is functional. Summed up:
as §3

Assay [5] in a line: Antioxidant activity assessed as ABTS radical scavenging activity at 0.16 mg/ml after 5 min by spectrophotometric analysis. It is filed as functional. Summed up:
as §2

Assay [6] is described as follows: Antioxidant activity assessed as superoxide anion radical scavenging activity at 5 mg/ml after 5 min by spectrophotometric analysis. It is filed as functional. Put shortly: (§4)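 Superoxide made by non-enzymatic NADH–PMS system, detected by NBT reduction. 200 μL mix of 150 μM NBT and 234 μM NADH in 16 mM Tris-HCl pH 8.0, plus 10 μL sample. Reaction started with 100 μL of 30 μM PMS in the same buffer, 5 min at room temperature, A560 read. % = [1 − (Ae − As)/Ac] × 100, triplicate.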

For assay [7], the system named is Radical scavenging activity. Description: Antioxidant activity assessed as DPPH radical scavenging activity at 0.8 mg/ml after 30 min by spectrophotometric analysis. It is filed as functional. Summed up:
as §3

The subject of the next assay is Escherichia coli. Put plainly: Antibacterial activity against Escherichia coli after 24 hr by microdilution method. The format is functional. Put shortly: (§5)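 Bacteria from 18-h cultures in LB broth at 1 × 10^5 CFU/mL, 96-well broth microdilution. Compounds in DMSO (final ≤5%), 2-fold serial dilutions from 512 to 0.5 μg/mL. Incubated 37 °C for 24 h. DMSO-only negative control, kanamycin positive control. Growth read by microscope. MIC is the lowest concentration giving complete growth inhibition. Three repeats.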

The next assay deals with Staphylococcus aureus. Put plainly: Antibacterial activity against Staphylococcus aureus after 24 hr by microdilution method. The format is functional. Put shortly: as §5
Assay [8] can be described thus: Antioxidant activity assessed as superoxide anion radical scavenging activity at 2 mg/ml after 5 min by spectrophotometric analysis. It is filed as functional. Put shortly:
as §4

Assay [9] can be described thus: Antioxidant activity assessed as ABTS radical scavenging activity at 0.5 mg/ml after 5 min by spectrophotometric analysis. The format is functional. Summed up: as §2
In the next assay the test system is Pyricularia oryzae. Put plainly: Antifungal activity against Magnaporthe oryzae after 4 days by microdilution method. It is filed as functional. Summed up: as §1
In another assay the test system is Aspergillus niger. Description: Antifungal activity against Aspergillus niger after 4 days by microdilution method. It is filed as functional, organism-based. Put shortly: as §1
The next assay relates to Trichophyton verrucosum. Description: Antifungal activity against Trichophyton verrucosum after 4 days by microdilution method. It is filed as functional, organism-based. Put shortly: as §1

In general, MIC refers to the least concentration at which growth counts as inhibited. Low values mean a more susceptible organism, high ones a less susceptible organism.

Values after ≈ are worked out from the molar mass of the structure shown.

In the case of `COc1ccc(-c2cc(O)c(-c3ccc(OC)cc3)c(OC)c2OC)cc1`, the MIC amounted to 64 µg/mL (≈ 175 µM) against Bacillus subtilis; 8 µg/mL (≈ 21.8 µM) against Fusarium avenaceum (96 h); 16 µg/mL (≈ 43.7 µM) against Fusarium graminearum (96 h); 128 µg/mL (≈ 349 µM) in the assay with Fusarium culmorum (96 h); 32 µg/mL (≈ 87.3 µM) against Candida albicans (96 h). Also, the figures for the Activity in assay [1] and in assay [2] were 68.6% and 54.9%, respectively.

On to `COc1ccc(-c2c(OC)c(O)c(-c3ccc(OC)cc3)c3scnc23)cc1`, for which the figures for the Activity in assay [3] and in assay [4] were 28.4% and 14.3%, respectively.

Turning to `C[C@@H]1NC(=O)[C@H](Cc2c[nH]c3ccccc23)NC1=O`, the Activity in assay [3] turned out to be 54.6%.

On to `O=C1O[C@H]([C@@H](O)CO)C(O)=C1O`, for which the Activity in [5] is 79.1%; in assay [6] it was 75.5%; in assay [7], 43.9%.

As to `NC[C@H]1O[C@H](O[C@H]2[C@H](O)[C@@H](O[C@H]3O[C@H](CO)[C@@H](O)[C@H](N)[C@H]3O)[C@H](N)C[C@@H]2N)[C@H](O)[C@@H](O)[C@@H]1O` [KANAMYCIN], the MIC turned out to be 1 µg/mL (≈ 2.06 µM) in the assay on Bacillus subtilis, 1 µg/mL (≈ 2.06 µM) against Escherichia coli and 4 µg/mL (≈ 8.26 µM) with Staphylococcus aureus.

On to `CO[C@@H]1[C@@H](OC(N)=O)[C@@H](O)[C@H](Oc2ccc3c(O)c(NC(=O)c4ccc(O)c(CC=C(C)C)c4)c(=O)oc3c2C)OC1(C)C` [NOVOBIOCIN], for which the figures for the MIC against Bacillus subtilis, with Staphylococcus aureus and against Pyricularia oryzae (96 h) were 16 µg/mL (≈ 26.1 µM), 64 µg/mL (≈ 104 µM) and 16 µg/mL (≈ 26.1 µM), respectively. Besides, the Activity in assay [8] was found to be 77.9%; in assay [9], 78.2%; in assay [2], 47.7%.

With NYSTATIN, the MIC in the assay on Aspergillus niger turned out to be 8 µg/mL; in the assay on Fusarium avenaceum it was 1 µg/mL; in the assay on Fusarium graminearum, 4 µg/mL; against Pyricularia oryzae, 8 µg/mL; with Fusarium culmorum, 1 µg/mL; in the assay on Candida albicans it was 4 µg/mL. The lowest concentration to inhibit growth against Trichophyton verrucosum (MIC) was 4 µg/mL.
